Results as given in article PMC9299227 (Diabetes, Obesity & Metabolism, 2021).

Tests used:
[1] = test system: Japanese participants with type 2 diabetes; test: Safety and tolerability; type: in vivo, human
[2] = Plasma tirzepatide pharmacokinetics, non-compartmental analysis; type: in vivo; details: human, sc, 5 mg
Outline: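 Noncompartmental PK on plasma drug levels after weekly SC abdominal dosing at 5 mg for weeks 1-8. Sampling spanned one 168-h interval after the day 1 dose and up to 840 h after the last dose on day 50. Steady-state CL/F and Vz/F were estimated as extravascular parameters and summarized descriptively by dose level.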

[3] = test system: Japanese participants with type 2 diabetes; test: Fasting plasma glucose, change from baseline versus placebo; type: in vivo, human; details: P < .0001
Outline: (§1)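 Randomized, participant- and investigator-blind, placebo-controlled trial. Adults aged 20-70 with T2D for ≥1 year and BMI 20-35 kg/m2; metformin or DPP-4 inhibitor withdrawn ≥28 days before dosing. Once-weekly SC abdominal-wall injections for 8 weeks, rotating four sites. Escalation: 5 mg fixed; 2.5→5→10 mg; 5→10→15 mg. Change from baseline by mixed-effects model (regimen fixed, participant random, day and regimen-by-day terms); LS means, 95% CI, P<.05.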

[4] = test system: Japanese participants with type 2 diabetes; test: HbA1c, change from baseline versus placebo; type: in vivo, human; details: for HbA1c, LS mean decrease from baseline versus placebo: P < .0001
Outline: as §1

[5] = test system: Japanese participants with type 2 diabetes; test: Body weight, change from baseline versus placebo; type: in vivo, human; details: P < .0001
Outline: as §1

[6] = test system: Japanese participants with type 2 diabetes; test: Seven-point self-monitored plasma glucose; type: in vivo, human; details: week 2 to week 8, all doses of tirzepatide
Outline: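 Patients with T2D receive weekly SC injections of test compound (escalating to 5, 10 or 15 mg) or placebo into the abdominal wall for 8 weeks. Plasma glucose is self-monitored at seven time points across the day and profiled as an arithmetic mean at day 57. Change from baseline is analysed by mixed-effects model (regimen fixed, participant random) as LS means with 95% CI.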

[7] = test system: Japanese participants with type 2 diabetes; test: Serum lipids; type: in vivo, human
[8] = test system: Japanese participants with type 2 diabetes; test: Meal intake and subjective appetite sensation; type: in vivo, human
Outline: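 Once-weekly SC test compound (5, 10 or 15 mg groups, escalated) or placebo into the abdominal wall for 8 weeks. Standardized lunch and dinner are given and intake is recorded. Hunger, fullness, satiety and prospective food consumption are rated on a 100-mm VAS before and 4-5 h after the meal. Overall score is the mean of satiety, fullness, (100 − prospective consumption) and (100 − hunger).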

participants with T2D = details: 26 weeks, cited from earlier work
[9] = 5-mg group (5 mg weeks 1-8), SC once weekly, 8 weeks, N = 11
[10] = 10-mg group (2.5 mg weeks 1-2, 5 mg weeks 3-4, 10 mg weeks 5-8), SC once weekly, N = 12
[11] = 15-mg group (5 mg weeks 1-2, 10 mg weeks 3-6, 15 mg weeks 7-8), SC once weekly, N = 16

With `CC[C@H](C)[C@H](NC(=O)[C@H](CC(C)C)NC(=O)[C@H](Cc1c[nH]c2ccccc12)NC(=O)[C@H](CCC(N)=O)NC(=O)[C@@H](NC(=O)[C@H](Cc1ccccc1)NC(=O)[C@H](C)NC(=O)[C@H](CCCCNC(=O)COCCOCCNC(=O)COCCOCCNC(=O)CC[C@H](NC(=O)CCCCCCCCCCCCCCCCCCC(=O)O)C(=O)O)NC(=O)[C@H](CCC(N)=O)NC(=O)[C@H](C)NC(=O)[C@@H](NC(=O)[C@H](CCCCN)NC(=O)[C@H](CC(=O)O)NC(=O)[C@H](CC(C)C)NC(=O)C(C)(C)NC(=O)[C@@H](NC(=O)[C@H](CO)NC(=O)[C@H](Cc1ccc(O)cc1)NC(=O)[C@H](CC(=O)O)NC(=O)[C@H](CO)NC(=O)[C@@H](NC(=O)[C@H](Cc1ccccc1)NC(=O)[C@@H](NC(=O)CNC(=O)[C@H](CCC(=O)O)NC(=O)C(C)(C)NC(=O)[C@@H](N)Cc1ccc(O)cc1)[C@@H](C)O)[C@@H](C)O)[C@@H](C)CC)[C@@H](C)CC)C(C)C)C(=O)N[C@@H](C)C(=O)NCC(=O)NCC(=O)N1CCC[C@H]1C(=O)N[C@@H](CO)C(=O)N[C@@H](CO)C(=O)NCC(=O)N[C@@H](C)C(=O)N1CCC[C@H]1C(=O)N1CCC[C@H]1C(=O)N1CCC[C@H]1C(=O)N[C@@H](CO)C(N)=O` [tirzepatide] the “Abdominal discomfort, treatment-emergent adverse event” value (“Abdominal discomfort” for short) [1, 9] was 0 n (%), the “Abdominal distension, treatment-emergent adverse event” value (“Abdominal distension” for short) [1, 9] was 3 (27.3) n (%) and the “Blood triglycerides increased, treatment-emergent adverse event” value (“Blood triglycerides increased” for short) [1, 9] was 0 n (%). For the same compound, the “Constipation, treatment-emergent adverse event” value [1, 9] was 0 n (%), the “Decreased appetite, treatment-emergent adverse event” value (from here on “Decreased appetite”) [1, 9] was 5 (45.5) n (%) and the “Diarrhea, treatment-emergent adverse event” value [1, 9] was 0 n (%). The “Dyspepsia, treatment-emergent adverse event” value [1, 9] was 0 n (%), the “Headache, treatment-emergent adverse event” value [1, 9] was 0 n (%) and the “Lipase increased, treatment-emergent adverse event” value (shortened to “Lipase increased”) [1, 9] was 0 n (%). The “Nausea, treatment-emergent adverse event” value [1, 9] was 1 (9.1) n (%), the “Viral upper respiratory tract infection, treatment-emergent adverse event” value [1, 9] was 1 (9.1) n (%) and the “Vomiting, treatment-emergent adverse event” value [1, 9] was 1 (9.1) n (%). The “White blood cell count increased, treatment-emergent adverse event” value (from here on “White blood cell count increased”) [1, 9] was 1 (9.1) n (%), the “Abdominal discomfort” value [1, 10] was 2 (16.7) n (%) and the “Abdominal distension” value [1, 10] was 1 (8.3) n (%). The “Blood triglycerides increased” value [1, 10] was 0 n (%), the “Constipation, treatment-emergent adverse event” value [1, 10] was 8 (66.7) n (%) and the “Decreased appetite” value [1, 10] was 6 (50.0) n (%). The “Diarrhea, treatment-emergent adverse event” value [1, 10] was 3 (25.0) n (%), the “Dyspepsia, treatment-emergent adverse event” value [1, 10] was 3 (25.0) n (%) and the “Headache, treatment-emergent adverse event” value [1, 10] was 3 (25.0) n (%). For the same compound, the “Lipase increased” value [1, 10] was 1 (8.3) n (%), the “Nausea, treatment-emergent adverse event” value [1, 10] was 0 n (%) and the “Vomiting, treatment-emergent adverse event” value [1, 10] was 1 (8.3) n (%). The “White blood cell count increased” value [1, 10] was 0 n (%), the “Abdominal discomfort” value [1, 11] was 4 (25.0) n (%) and the “Abdominal distension” value [1, 11] was 0 n (%). The “Blood triglycerides increased” value [1, 11] was 1 (6.3) n (%), the “Constipation, treatment-emergent adverse event” value [1, 11] was 8 (50.0) n (%) and the “Decreased appetite” value [1, 11] was 10 (62.5) n (%). The “Diarrhea, treatment-emergent adverse event” value [1, 11] was 5 (31.3) n (%), the “Dyspepsia, treatment-emergent adverse event” value [1, 11] was 0 n (%) and the “Headache, treatment-emergent adverse event” value [1, 11] was 1 (6.3) n (%). For the same compound, the “Lipase increased” value [1, 11] was 2 (12.5) n (%), the “Nausea, treatment-emergent adverse event” value [1, 11] was 2 (12.5) n (%) and the “Vomiting, treatment-emergent adverse event” value [1, 11] was 2 (12.5) n (%). For the same compound, the “White blood cell count increased” value [1, 11] was 1 (6.3) n (%), the Tolerability ([1]; all tirzepatide doses (5-, 10-, 15-mg groups), SC once weekly, 8 weeks) was “all tirzepatide doses were well tolerated” and the “Severe hypoglycemia or nocturnal hypoglycemia events” value ([1]; all treatment groups, 8 weeks) was “No severe hypoglycemia or nocturnal hypoglycemia events were reported”. The “Injection-site or hypersensitivity AEs” value ([1]; all treatment groups, SC abdominal wall, 8 weeks) was “No injection‐site or hypersensitivity AEs were reported”, the “Deaths or serious AEs” value ([1]; all treatment groups, SC once weekly, 8 weeks) was “No deaths or serious AEs occurred during the study” and the “Systolic and diastolic blood pressure, mean predose” value ([1]; participants treated with tirzepatide (Figure S3)) was “no significant changes in blood pressure”. The Vd/F [2] was 5.27 L, the “Fasting plasma glucose, LS mean decrease from baseline versus placebo (95% CI)” value ([3]; week 8, 5-mg group) was 52.7 (35.9‐69.6) mg/dL and the “Fasting plasma glucose, LS mean decrease from baseline versus placebo (95% CI)” value ([3]; week 8, 10-mg group) was 69.1 (52.3‐85.9) mg/dL. For the same compound, the “Fasting plasma glucose, LS mean decrease from baseline versus placebo (95% CI)” value ([3]; week 8, 15-mg group) was 68.9 (53.2‐84.6) mg/dL, the “HbA1c, LS mean decreases from baseline versus placebo, across treatment groups” value ([4]; 8 weeks, 95% CI 1.2%-1.9%, P < .0001 for all treatment groups) was “up to 1.6%” and the “HbA1c, LS mean decrease from baseline versus placebo” value ([4]; week 8, 5-mg group, 95% CI 0.8%-1.5%) was 1.1%. The “HbA1c, LS mean decrease from baseline versus placebo” value ([4]; week 8, 10-mg group, 95% CI 0.9%-1.7%) was 1.3%, the “HbA1c, LS mean decrease from baseline versus placebo” value ([4]; week 8, 15-mg group, 95% CI 1.2%-1.9%) was 1.6% and the “Body weight, LS mean decrease from baseline (95% CI) versus placebo” value ([5]; week 8, 5-mg group) was 3.4 (2.0‐4.8) kg. For the same compound, the “Body weight, LS mean decrease from baseline (95% CI) versus placebo” value ([5]; week 8, 10-mg group) was 5.0 (3.6‐6.5) kg, the “Body weight, LS mean decrease from baseline (95% CI) versus placebo” value ([5]; week 8, 15-mg group) was 6.6 (5.3‐7.9) kg and the “Seven-point SMPG daily profile compared with placebo” value [6] was “improved overall daily SMPG profiles compared with placebo”. The “Triglyceride postdose (week 8), mean (SD)” value (“Triglyceride postdose … (SD)” for short) ([7]; 5-mg group, predose (week 1) 204 (56) mg/dL) was 161 (51) mg/dL, the “Triglyceride postdose … (SD)” value ([7]; 10-mg group, predose (week 1) 172 (71) mg/dL) was 122 (38) mg/dL and the “Triglyceride postdose … (SD)” value ([7]; 15-mg group, predose (week 1) 173 (121) mg/dL) was 122 (55) mg/dL. For the same compound, the Overall appetite score ([8]; average of four VAS scores, among treatment groups (Figure S5)) was “overall appetite score was not different among the treatment groups”, the “Hunger and fullness scores, visual analog scale, compared with placebo” value ([8]; lunch and dinner, all tirzepatide dose levels (Figure S5)) was “numerically decreased hunger and fullness scores” and the “Percentage of meal intake compared with placebo” value ([8]; week 8, standardized meals (Figure S4)) was “dose‐dependent decrease in the percentage of meal intake compared with placebo”. The Body weight reduction (participants with T2D; 5-, 10-, and 15-mg doses versus placebo) was “significant, dose‐dependent reductions in body weight for the 5‐, 10‐, and 15‐mg doses of tirzepatide versus placebo” and the HbA1c reduction (participants with T2D; doses 1, 5, 10, and 15 mg, versus placebo) was “significant dose‐dependent reductions in HbA1c at all doses (1, 5, 10, and 15 mg) versus placebo”.
